From ChEMBL document CHEMBL4138314, “Synthesis and Evaluation of N-Phenyl-3-sulfamoyl-benzamide Derivatives as Capsid Assembly Modulators Inhibiting Hepatitis B Virus (HBV)” (J Med Chem, 2018)
Converted amounts (≈) assume the structure as drawn. The source made the active and inactive calls. The calls are words filed in the database; no cut-off is given here.

Columns and labels:
[1] = Drug metabolism in human liver microsomes at 1 uM after 15 mins by LC-MS/MS analysis; assay type: ADME, microsome; settings: read-out: Drug metabolism
Method in brief: (§1)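 Compound incubated 15 min with human or mouse liver microsomes; stability expressed as percent turnover (metabolised) at 15 min.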

HBV genotype D = assay: Antiviral activity against HBV genotype D infected in human HepG2.2.15 cells assessed as inhibition of viral DNA level treated twice for 3 days measured after 6 days by real time PCR; assay type: functional, organism-based; settings: for EC50: Hepatitis B virus; for Activity: hepatitis B virus genotype D
[2] = Cytotoxicity against human HepG2 cells after 6 days by resazurin assay; assay type: cell-based
[3] = target: Core antigen (Hepatitis B virus) (UniProt Q03732); assay: Induction of HBV Maleimidyl BoDIPY-FL-labeled capsid Cp*150 mutant aggregation incubated for 30 mins measured every 10 secs for 30 mins by fluorescence quenching assay
[4] = Cytotoxicity against human HepG2 cells after 4 days by resazurin assay; assay type: cell-based
Hepatitis B virus [5] = assay: Antiviral activity against Hepatitis B virus infected in human HepG2.117 cells assessed as inhibition of viral DNA level after 3 days by real time PCR; assay type: functional, organism-based; settings: HepG2.117, 72 h
[6] = Kinetic solubility of the compound at pH 7.4 after 4 hrs by UPLC-UV analysis; assay type: physicochemical; settings: buffer, read-out: Kinetic_solubility
[7] = Drug metabolism in mouse liver microsomes at 1 uM after 15 mins by LC-MS/MS analysis; assay type: ADME, microsome; settings: read-out: Drug metabolism; method in brief: as §1
Hepatitis B virus [8] = assay: Induction of HBV capsid core protein CP149 aggregation assessed as ratio between area under the curve for observed amount of core dimer and area under the curve for aggregated core protein at 20 uM after 24 hrs by size exclusion chromatographic analysis
Method in brief: (§2)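 Recombinant HBV core assembly domain (aa 1–149, Cp149) was incubated with compound at 20 µM for 24 h, with a no-compound control run in parallel. Size exclusion chromatography gave the ratio of Cp149 dimer AUC to aggregated Cp149 AUC.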

Hepatitis B virus [9] = assay: Induction of HBV capsid core protein CP149 aggregation assessed as large aberrant structure formation at 20 uM after 24 hrs by size exclusion chromatographic analysis; method in brief: as §2
[10] = Cytotoxicity against human HepG2 cells after 4 to 6 days by resazurin assay; assay type: cell-based; settings: HepG2 cells

Core antigen (Hepatitis B virus), sequence (Q03732 as listed by the source): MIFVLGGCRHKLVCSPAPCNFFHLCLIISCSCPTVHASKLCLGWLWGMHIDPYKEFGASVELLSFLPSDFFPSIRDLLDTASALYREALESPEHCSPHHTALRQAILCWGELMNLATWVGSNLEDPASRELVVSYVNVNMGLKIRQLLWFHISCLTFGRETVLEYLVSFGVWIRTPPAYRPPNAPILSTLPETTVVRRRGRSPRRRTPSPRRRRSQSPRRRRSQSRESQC

Row | Compound | metabolised at 0.25 h, 1 µM [1] | EC50 (HBV genotype D) | CC50 at 144 h [2] | Activity [3] | CC50 at 96 h [4] | EC50 (Hepatitis B virus [5]) | solubility kinetic at 4 h [6] | metabolised at 0.25 h, 1 µM [7] | Activity (HBV genotype D) | Ratio (Hepatitis B virus [8]) | Activity (Hepatitis B virus [9]) | CC50 [10]
1 | Cc1ccccc1NC(=O)c1cccc(S(=O)(=O)NC2CCCCC2)c1 | 86% | 4180 nM | > 25 µM | – | – | – | – | – | – | – | – | –
2 | O=C(Nc1cc(F)cc(F)c1)c1cccc(S(=O)(=O)NC2CCCC2)c1 | 79% | 280 nM | – | Active | > 25 µM | 780 nM | 28 µM (≈ 10.7 µg/mL) | 100% | – | – | – | –
3 | O=C(Nc1ccc(F)cc1)c1ccc(Cl)c(S(=O)(=O)N2CCCCCC2)c1 | 98% | 660 nM | 17 µM | Active | – | – | 1 µM (≈ 0.411 µg/mL) | 100% | Dose-dependent effect | 0.01 | inactive | –
4 | CN1CCN(S(=O)(=O)c2cccc(C(=O)Nc3ccc(F)cc3)c2)CC1 | 53% | 26500 nM | – | Active | > 100 µM | 11100 nM | > 100 µM | 84% | – | 6.3 | – | –
5 | O=C(Nc1nccs1)c1cc(S(=O)(=O)NC2CCCCC2)ccc1F | 85% | 29300 nM | – | inactive | > 25 µM | > 25000 nM | > 100 µM | 100% | – | 9.7 | – | –
6 | O=C(Nc1ccc2ccccc2c1)c1cc(S(=O)(=O)NC2CCCCC2)ccc1F | 36% | 12700 nM | – | inactive | 13 µM | > 25000 nM | < 0.2 µM | 56% | – | 7.5 | – | –
7 | CC(C)NS(=O)(=O)c1cccc(C(=O)Nc2ccc(F)c(C3CC3)c2)c1 | 27% | 320 nM | – | – | – | 910 nM | 31 µM (≈ 11.7 µg/mL) | 61% | – | – | – | 35.2 µM
8 | Cc1cc(F)cc(NC(=O)c2cccc(S(=O)(=O)NC3CCCC3)c2)c1 | 74% | 110 nM | – | Active | > 23 µM | 1510 nM | 11 µM (≈ 4.14 µg/mL) | 100% | – | – | – | –
9 | O=C(Nc1cccc2ccccc12)c1cc(S(=O)(=O)NC2CCCCC2)ccc1F | 94% | 15600 nM | – | inactive | > 25 µM | > 25000 nM | 12 µM (≈ 5.12 µg/mL) | 100% | – | – | – | –
10 | Cc1c(F)ccc(NC(=O)c2cccc(S(=O)(=O)N[C@H]3CCOC3)c2)c1F | 25% | 290 nM | – | – | – | 780 nM | > 100 µM | 66% | – | – | – | > 25 µM
11 | O=C(Nc1cccnc1)c1cc(S(=O)(=O)NC2CCCCC2)ccc1F | 57% | – | – | inactive | > 25 µM | 24800 nM | > 100 µM | 99% | – | 9.8 | – | –
12 | O=C(Nc1ccncc1)c1cc(S(=O)(=O)NC2CCCCC2)ccc1F | 68% | 5300 nM | – | inactive | > 25 µM | 16300 nM | > 100 µM | 75% | – | 6 | – | –
13 | O=C(Nc1ccc(F)c(F)c1)c1cccc(S(=O)(=O)NC2CCCC2)c1 | 45% | 93 nM | – | Active | > 25 µM | 360 nM | 46 µM (≈ 17.5 µg/mL) | 86% | – | – | – | –
14 | CC(C)NS(=O)(=O)c1cccc(C(=O)Nc2ccc(F)c(C(C)C)c2)c1 | 31% | 1400 nM | – | – | – | 2790 nM | 13 µM (≈ 4.92 µg/mL) | 96% | – | – | – | 29.8 µM
15 | CN(C(=O)c1cccc(S(=O)(=O)NC2CCCC2)c1)c1ccc(F)cc1 | 100% | 89600 nM | – | inactive | > 25 µM | > 25000 nM | > 100 µM | 100% | – | – | – | –
16 | Cc1cc(NC(=O)c2cccc(S(=O)(=O)NC(C)C)c2)ccc1F | 26% | 70 nM | – | Active | – | 150 nM | 41 µM (≈ 14.4 µg/mL) | 80% | – | – | – | 47.5 µM
17 | COc1cc(NC(=O)c2cccc(S(=O)(=O)N[C@H]3CCOC3)c2)ccc1F | 20% | 2330 nM | – | – | – | 2660 nM | > 100 µM | 35% | – | – | – | > 25 µM

Row | Compound | metabolised at 0.25 h, 1 µM [1] | EC50 (HBV genotype D) | CC50 at 144 h [2] | Activity [3] | CC50 at 96 h [4] | EC50 (Hepatitis B virus [5]) | solubility kinetic at 4 h [6] | metabolised at 0.25 h, 1 µM [7] | Activity (HBV genotype D) | Ratio (Hepatitis B virus [8]) | Activity (Hepatitis B virus [9]) | CC50 [10]
18 | O=C(Nc1ccc(F)c(F)c1)c1cccc(S(=O)(=O)N[C@H]2CCOC2)c1 | 5% | 380 nM | – | – | – | 510 nM | > 100 µM | 42% | – | – | – | > 50 µM
19 | CCN(CC)S(=O)(=O)c1ccc(Cl)c(C(=O)Nc2ccccc2)c1 | 80% | 1040 nM | > 25 µM | – | – | – | – | – | Dose-dependent effect | 0.7 | inactive | –
20 | CN(c1cccc(C(=O)Nc2ccc(F)cc2)c1)S(=O)(=O)C1CCCC1 | 86% | 7500 nM | – | – | 43.2 µM | 16300 nM | 53 µM (≈ 20 µg/mL) | 99% | – | 2 | – | –
21 | O=C(Nc1ccc(F)cc1)c1cccc(NS(=O)(=O)C2CCCCC2)c1 | 46% | 1100 nM | – | – | 33.6 µM | 2200 nM | 86 µM (≈ 32.4 µg/mL) | 91% | – | 0.3 | – | –
22 | Cc1c(F)ccc(NC(=O)c2cccc(S(=O)(=O)NC3(C)COC3)c2)c1C | 0% | 2740 nM | – | – | – | 1650 nM | > 100 µM | 77% | – | – | – | > 25 µM
23 | CC(=O)N1CCN(S(=O)(=O)c2cccc(C(=O)Nc3ccc(F)cc3)c2)CC1 | 19% | 7100 nM | – | – | > 100 µM | 6300 nM | 86 µM (≈ 34.9 µg/mL) | 52% | – | 0.9 | – | –
24 | O=C(Nc1ccccc1)c1cc(S(=O)(=O)NC2CCCCC2)ccc1F | 63% | 660 nM | – | – | > 25 µM | 600 nM | 21 µM (≈ 7.91 µg/mL) | 100% | – | 0.1 | – | –
25 | Cc1cc(NC(=O)c2cccc(S(=O)(=O)NC3CCCC3)c2)ccc1F | 66% | 100 nM | – | Active | 48.2 µM | 420 nM | 33 µM (≈ 12.4 µg/mL) | 97% | – | 0.02 | – | –
26 | Cc1c(NC(=O)c2cccc(S(=O)(=O)N[C@H]3CCOC3)c2)ccc(F)c1F | 37% | 3630 nM | – | – | – | 1910 nM | > 100 µM | 68% | – | – | – | > 25 µM
27 | N#Cc1cc(NC(=O)c2cccc(S(=O)(=O)N[C@H]3CCOC3)c2)ccc1F | 13% | 810 nM | – | – | – | 980 nM | > 100 µM | 27% | – | – | – | > 50 µM
28 | CCc1cc(NC(=O)c2cccc(S(=O)(=O)NC(C)C)c2)ccc1F | 31% | 310 nM | – | – | – | 2590 nM | 15 µM (≈ 5.47 µg/mL) | 88% | – | – | – | 28.5 µM
29 | O=C(Nc1ccccc1)c1ccc(F)c(S(=O)(=O)NC2CCCCC2)c1 | 100% | 2230 nM | 16.4 µM | – | – | – | – | – | Dose-dependent effect | – | – | –
30 | Cc1cc(NC(=O)c2cccc(S(=O)(=O)NC3(C)COC3)c2)c(C)cc1F | 1% | 3060 nM | – | – | – | 1910 nM | > 100 µM | 78% | – | – | – | > 25 µM
31 | Cc1cc(NC(=O)c2cccc(S(=O)(=O)N[C@H]3CCOC3)c2)c(F)cc1F | 17% | 2220 nM | – | – | – | 3300 nM | > 100 µM | 69% | – | – | – | > 25 µM
32 | O=C(Nc1ccc(F)cc1)c1cc(S(=O)(=O)NC2CCCCC2)ccc1F | 61% | 780 nM | – | – | > 50 µM | 1300 nM | 58 µM (≈ 22.9 µg/mL) | 79% | – | 0.3 | – | –
33 | CC(C)(C)NS(=O)(=O)c1cccc(C(=O)Nc2ccc(F)cc2)c1 | 15% | 1240 nM | – | – | 52.5 µM | 2280 nM | 1 µM (≈ 0.35 µg/mL) | 31% | – | 0.9 | – | –
